Results from ChEMBL document CHEMBL1629539, “Configuration of the 5'-methyl group modulates the biophysical and biological properties of locked nucleic acid (LNA) oligonucleotides” (J Med Chem, 2010).
Calls of active or inactive are those of the source. The calls are words filed in the database; no cut-off is given here.

How the values were obtained:
[1] = system: Mus musculus; test: Hepatoprotective activity in BALB/c mouse assessed as at 23 mg/kg, ip assessed as reduction of plasma alanine amino transferase levels after 72 hrs post dose; format: functional, organism-based; design: dose 23 mg/kg
Method in brief: (§1)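 Balb-c mice, 4 per group, one ip dose at 23 or 46 mg/kg of 14-mer fully phosphorothioate gapmer ASO targeting PTEN. Sacrifice 72 h after dosing. Liver PTEN mRNA quantified by quantitative RT-PCR, expressed as % down-regulation versus saline-treated animals. Plasma ALT (IU/L) measured after sacrifice.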

[2] = system: Mus musculus; test: Toxicity in BALB/c mouse assessed as increase in spleen weight at 1.5 mg/kg, ip administered twice weekly for 3 weeks measured after 72 hrs post last dose; format: organism-based; design: dose 1.5 mg/kg, route intraperitoneal; details: in vivo
Method in brief: (§2)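 Balb-c mice (n = 4/group) dosed ip twice a week for 3 weeks at 0.5, 1.5, 4.5 and 15 mg/kg of PTEN-targeting 14-mer phosphorothioate gapmer. Sacrifice 72 h after last dose. Liver PTEN mRNA by quantitative RT-PCR as % versus saline, with ED50 derived from dose-response. Plasma ALT (IU/L) recorded. Spleen weight given as fold increase over saline group.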

[3] = system: Mus musculus; test: Toxicity in BALB/c mouse assessed as increase in spleen weight at 15 mg/kg, ip administered twice weekly for 3 weeks measured after 72 hrs post last dose; format: organism-based; design: dose 15 mg/kg, route intraperitoneal; details: in vivo; method in brief: as §2
[4] = system: Mus musculus; test: Toxicity in BALB/c mouse assessed as increase in spleen weight at 4.5 mg/kg, ip administered twice weekly for 3 weeks measured after 72 hrs post last dose; format: organism-based; design: dose 4.5 mg/kg, route intraperitoneal; details: in vivo; method in brief: as §2
[5] = system: Mus musculus; test: Reduction in PTEN mRNA expression in ip dosed BALB/c mouse liver administered twice weekly for 3 weeks measured after 72 hrs post last dose; format: functional; method in brief: as §2
[6] = system: Mus musculus; test: Hepatoprotective activity in BALB/c mouse assessed as at 46 mg/kg, ip assessed as reduction of plasma alanine amino transferase levels after 72 hrs post dose; format: functional, organism-based; design: dose 46 mg/kg; method in brief: as §1

In the case of `Cc1cn([C@@H]2O[C@@]3(COP(O)(=S)O[C@@H]4[C@H]5OC[C@]4(CO)O[C@H]5n4cc(C)c(=O)[nH]c4=O)CO[C@@H]2[C@@H]3OP(O)(=S)OC[C@@]23CO[C@@H]([C@H](n4cnc5c(N)ncnc54)O2)[C@@H]3OP(O)(=S)OC[C@@]23CO[C@@H]([C@H](n4cc(C)c(=O)[nH]c4=O)O2)[C@@H]3OP(O)(=S)OC[C@@]23CO[C@@H]([C@H](n4cnc5nc(N)[nH]c(=O)c54)O2)[C@@H]3OP(O)(=S)OC[C@@]23CO[C@@H]([C@H](n4cnc5nc(N)[nH]c(=O)c54)O2)[C@@H]3OP(O)(=S)OC[C@@]23CO[C@@H]([C@H](N4CCC(N)=NC4=O)O2)[C@@H]3OP(O)(=S)OC[C@@]23CO[C@@H]([C@H](n4cc(C)c(=O)[nH]c4=O)O2)[C@@H]3OP(O)(=S)OC[C@@]23CO[C@@H]([C@H](n4cnc5nc(N)[nH]c(=O)c54)O2)[C@@H]3OP(O)(=S)OC[C@@]23CO[C@@H]([C@H](n4ccc(N)nc4=O)O2)[C@@H]3OP(O)(=S)OC[C@@]23CO[C@@H]([C@H](n4cnc5c(N)ncnc54)O2)[C@@H]3OP(O)(=S)OC[C@@]23CO[C@@H]([C@H](n4cnc5nc(N)[nH]c(=O)c54)O2)[C@@H]3OP(O)(=S)OC[C@@]23CO[C@@H]([C@H](n4cc(C)c(N)nc4=O)O2)[C@@H]3OP(O)(=S)OC[C@@]23CO[C@@H]([C@H](n4ccc(=O)[nH]c4=O)O2)[C@@H]3O)c(=O)nc1N` (some centres not stated), the Activity [1] is reported as “inactive”, the Activity [2] is reported as “Toxic” and the Activity [3] is reported as “Non-toxic”. For the same compound, the Activity [4] was “Toxic”, the ED50 [5] was 3.1 mg/kg and the inhibition [5] was “Dose-dependent effect”. For the same compound, the Activity [6] was “inactive”.
